Experimental data from different studies.
Protocols differ between the studies behind these lines. pIC50: −log10 of the molar value.
Cell line: A549
Effect on: cell growth or viability

With `CC1=CC(=O)C(C(C)C)=CC1=O` the pIC50 was 4.95 (SRB; 48 h).
`CC(C)CNC(=S)N/N=C/c1ccc(N2CCC(O)CC2)cc1` has a pIC50 of 5.82 (MTT; 24 h).
The pIC50 of `CCCCn1cnc2ccc(-c3ccc(NC(C)=O)nc3)cc2c1=O` is reported as < 5.00 (CCK-8; 72 h).
`O=C(Nc1ccc(Cl)cc1)Nc1nc2cc(-c3ccc4ncn(CCN5CCOCC5)c(=O)c4c3)ccc2s1` gave a pIC50 of < 4.70 (MTT; 72 h).
`Cc1cccc(NC(=O)Nc2ccc(-c3ccc4ncn(Cc5ccccc5)c(=O)c4c3)cn2)c1` has a pIC50 of < 5.00 (CCK-8; 72 h).
`COc1ccc(NC(=O)Nc2nc3cc(-c4ccc5ncn(Cc6ccccc6)c(=O)c5c4)ccc3s2)cc1` has a pIC50 of 5.56 (MTT; 72 h).
With `C[C@@H]1C[C@H]2[C@@H]3CCC4=CC(=O)C=C[C@]4(C)[C@@]3(F)[C@@H](O)C[C@]2(C)[C@@]1(O)C(=O)CO` the pIC50 was 3.46 (MTT; 48 h).
The pIC50 of `CCCn1cnc2ccc(-c3ccc(NC(=O)CC(C)CC)nc3)cc2c1=O` (centres unmarked) is reported as 5.83 (CCK-8; 72 h).
With `CCCCNC(=O)Nc1nc2cc(-c3ccc4ncn(Cc5ccccc5)c(=O)c4c3)ccc2s1` the pIC50 was 5.20 (MTT; 72 h).
For `Cc1cccc(NC(=O)Cn2cc(COc3ncnc4[nH]cnc34)nn2)c1`, the pIC50 was < 4.00 (MTT).
The pIC50 of `CN(C)C(=O)Nc1nc2c(Cl)cc(Cl)cc2c(=O)n1-c1ccccc1` is reported as < 3.70 (MTT; 48 h).
For `Cc1cc(NS(=O)(=O)c2ccc(NC(=O)/C(C#N)=C/c3ccc(N4CCCCC4)cc3)cc2)no1`, the pIC50 was 4.44 (MTT; 48 h).
For `CCCCC(=O)Nc1ccc(-c2ccc3ncn(CC#N)c(=O)c3c2)cn1`, the pIC50 was < 5.00 (CCK-8; 72 h).
The pIC50 of `O=C(C=Cc1ccc(OCCCCOc2ccc(C=CC(=O)c3cccs3)cc2)cc1)c1cccs1` is reported as 3.63 (MTT; 48 h).
With `NS(=O)(=O)c1ccc(-n2nc(C(=O)NN3C(=O)c4ccccc4C3=O)cc2-c2ccccc2)cc1` the pIC50 was 4.47 (fluorescence; 48 h).
The pIC50 of `O=C(NCc1ccccc1)Nc1nc2cc(-c3ccc4ncn(Cc5ccccc5)c(=O)c4c3)ccc2s1` is reported as 5.50 (MTT; 72 h).
`S=C(N/N=C/c1cccc2cc3ccccc3nc12)Nc1ccccc1` gave a pIC50 of < 4.30 (MTT; 48 h).
The pIC50 of `C/C(=N\C(=S)/N=C(\C)c1c(O)c2ccccc2oc1=O)c1c(O)c2ccccc2oc1=O` is reported as 5.18 (MTT; 48 h).
For `CC(=O)O[C@@]12CO[C@@H]1C[C@H](O)[C@@]1(C)C(=O)[C@H](O)C3=C(C)[C@@H](OC(=O)[C@H](O)[C@@H](NC(=O)OC(C)(C)C)c4ccccc4)C[C@@](O)([C@@H](OC(=O)c4ccccc4)[C@H]21)C3(C)C`, the IC50 was > 60 µg/mL (MTT; 24 h).
With `CCCCC(=O)Nc1ccc(-c2ccc3ncn(C4CC4)c(=O)c3c2)cn1` the pIC50 was < 5.00 (CCK-8; 72 h).
With `CN(C)c1ccc(CNc2ccc(C(=O)O)cc2)cc1` the pIC50 was < 4.00 (resazurin; 72 h).
For `CCCCn1cnc2ccc(-c3ccc(NC(=O)Nc4ccccc4)nc3)cc2c1=O`, the pIC50 was 5.91 (CCK-8; 72 h).
With `CC1=CC(=O)c2ccccc2C1=O` the pIC50 was 4.25 (MTT).
